ChEMBL document CHEMBL1131436, “Repaglinide and related hypoglycemic benzoic acid derivatives” (1998)

Assays:
Rattus norvegicus [1] = assay: Maximum % decrease of blood glucose (deltaBG) was observed within 4 hour after administration orally at 25 mg/kg dose to fasted adult female rats versus a control group; NS =' not significant'; assay type: functional, organism-based; design: dose 25 mg/kg
Outline: (§1)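 Female Wistar rats (Chbb THOM, SPF, 200-220 g), fasted 24 h, dosed orally by gavage as suspension in 1.5% Tylose methylcellulose (10 mL/kg). Whole blood from retrobulbar plexus under light halothane, deproteinized with 0.33 M HClO4; glucose by hexokinase/G6PDH, hourly up to 4 h. % decrease vs control group (N = 7), Student's t-test, P ≤ 0.05.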

Rattus norvegicus [2] = assay: Maximum % decrease of blood glucose (deltaBG) was observed within 4 hour after administration orally at 10 mg/kg dose to fasted adult female rats versus a control group; assay type: functional; conditions: route oral; outline: as §1
Rattus norvegicus [3] = assay: Maximum % decrease of blood glucose (deltaBG) was observed within 4 hour after administration orally at 1 mg/kg dose to fasted adult female rats versus a control group; assay type: functional; conditions: route oral; outline: as §1
Rattus norvegicus [4] = assay: Maximum % decrease of blood glucose (deltaBG) was observed within 4 hour after administration orally at 25 mg/kg dose to fasted adult female rats versus a control group; assay type: functional; conditions: route oral; outline: as §1
Rattus norvegicus [5] = assay: Maximum % decrease of blood glucose (deltaBG) was observed within 4 hour after administration orally at 0.1 mg/kg dose to fasted adult female rats versus a control group; assay type: functional; conditions: route oral; outline: as §1
Rattus norvegicus [6] = assay: Maximum % decrease of blood glucose (deltaBG) was observed within 4 hour after administration orally at 0.5 mg/kg dose to fasted adult female rats versus a control group; assay type: functional; conditions: route oral; outline: as §1
Rattus norvegicus [7] = assay: Maximum % decrease of blood glucose (deltaBG) was observed within 4 hour after administration orally at 1 mg/kg dose to fasted adult female rats versus a control group; NS =' not significant'; assay type: functional, organism-based; design: dose 1 mg/kg; outline: as §1
Rattus norvegicus [8] = assay: Half-maximal effective dose was measured on rat blood glucose after administrating at 4 hr; assay type: functional; conditions: Rattus norvegicus, Blood, 4 h; read-out: ED50
Outline: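 Adult fasted female Wistar rats (Chbb THOM, SPF, 200-220 g), food withdrawn 24 h; oral gavage of suspension in 1.5% Tylose (methylcellulose), 10 mL/kg. Retrobulbar blood under light halothane; glucose by hexokinase/G6PDH after HClO4 deproteinization, hourly to 4 h. ED50 from fit of glucose vs dose, y = b + [a × k/(k + x^nH)], Hill coefficient nH.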

SMILES	Delta BG (Rattus norvegicus [2]) [%]	Delta BG (Rattus norvegicus [3]) [%]	also measured
CCCC(CCCc1ccc(C(=O)O)cc1)c1ccccc1N1CCCCC1 (centres undefined)	–	–	Delta BG (Rattus norvegicus [1]): Not significant
CC1CCCN(c2ccc(Cl)cc2C(C)NC(=O)Cc2ccc(C(=O)O)cc2)C1 (centres undefined)	-34	–	–
CCCC(NC(=O)Cc1ccc(C(=O)O)cc1)c1cc(Cl)ccc1N1CCCCC1 (centres undefined)	–	-17	–
CCCCCCC(NC(=O)Cc1ccc(C(=O)O)c(OCC)c1)c1ccccc1N1CCCCC1 (centres undefined)	–	-21	–
O=C(O)c1ccc(CCNC(=O)c2cc(Cl)ccc2N2CCCC2)cc1	–	–	Delta BG (Rattus norvegicus [4]): -18%
C=C(C)C[C@H](NC(=O)Cc1ccc(C(=O)O)c(OCC)c1)c1ccccc1N1CCCCC1	–	–	Delta BG (Rattus norvegicus [5]): -43%
CCOc1cc(CC(=O)NC(C)c2ccccc2N2CCCCC2)ccc1C(=O)O (centres undefined)	–	–	Delta BG (Rattus norvegicus [5]): -27%
CCOc1cc(CC(=O)NC(Cc2ccccc2)c2ccccc2N2CCCCC2)ccc1C(=O)O (centres undefined)	-38	–	–
CC(NC(=O)Cc1ccc(C(=O)O)cc1)c1cc(Cl)ccc1N1CCCCC1C (centres undefined)	-14	–	–
CCC(NC(=O)Cc1ccc(C(=O)O)cc1)c1ccccc1N1CCCCC1 (centres undefined)	–	–	Delta BG (Rattus norvegicus [6]): -28%
CC1CCN(c2ccc(Cl)cc2C(=O)NCCc2ccc(C(=O)O)cc2)CC1	–	–	Delta BG (Rattus norvegicus [7]): Not significant
CCCCCC(NC(=O)Cc1ccc(C(=O)O)cc1)c1ccccc1N1CCCCC1 (centres undefined)	–	-29	–
CC(NC(=O)Cc1ccc(C(=O)O)cc1)c1cc(Cl)ccc1N1CCCCCCC1 (centres undefined)	–	–	Delta BG (Rattus norvegicus [1]): Not significant
CC1CC(C)CN(c2ccc(Cl)cc2C(C)NC(=O)Cc2ccc(C(=O)O)cc2)C1 (centres undefined)	-20	–	–
CC1CCCN(c2ccc(Cl)cc2C(=O)NCCc2ccc(C(=O)O)cc2)C1 (centres undefined)	–	-22	–
CCCC(NC(=O)Cc1ccc(C(=O)O)cc1)c1ccccc1C1=CCCCC1 (centres undefined)	-48	–	Delta BG (Rattus norvegicus [7]): Not significant
CCCCCC(NC(=O)Cc1ccc(C(=O)O)c(OCC)c1)c1ccccc1N1CCCCC1 (centres undefined)	–	–	Delta BG (Rattus norvegicus [5]): -13%; Delta BG (Rattus norvegicus [6]): -42%
CC1CCCN(c2ccccc2C(C)NC(=O)Cc2ccc(C(=O)O)cc2)C1 (centres undefined)	-42	-27	–
CCCC(NC(=O)Cc1ccc(C(=O)O)cc1)c1ccccc1-c1ccccc1 (centres undefined)	-21	–	–
CC1CCN(c2ccccc2C(C)NC(=O)Cc2ccc(C(=O)O)cc2)CC1 (centres undefined)	-46	-27	–

SMILES	Delta BG (Rattus norvegicus [2]) [%]	Delta BG (Rattus norvegicus [3]) [%]	also measured
CC(NC(=O)Cc1cccc(C(=O)O)c1)c1ccccc1N1CCCCC1 (centres undefined)	–	–	Delta BG (Rattus norvegicus [4]): -12%
CC(C)C(NC(=O)Cc1ccc(C(=O)O)cc1)c1ccccc1N1CCCCC1 (centres undefined)	–	–	Delta BG (Rattus norvegicus [6]): -18%
O=C(O)c1ccc(CCNC(=O)c2cc(Cl)ccc2N2CCCCCCCCCC2)cc1	–	–	Delta BG (Rattus norvegicus [7]): Not significant
CN(C)c1ccc(Cl)cc1C(=O)NCCc1ccc(C(=O)O)cc1	–	–	Delta BG (Rattus norvegicus [4]): -28%
CCC[C@@H](NC(=O)Cc1ccc(C(=O)O)cc1)c1ccccc1N1CCCCC1	–	-19	–
COc1ccccc1C(C)NC(=O)Cc1ccc(C(=O)O)cc1 (centres undefined)	-21	–	–
CC(NC(=O)Cc1ccc(C(=O)O)cc1)c1ccccc1N(C)C (centres undefined)	-20	–	–
CC(C)CC(NC(=O)Cc1ccc(C(=O)O)cc1)c1ccccc1N1CCCCC1 (centres undefined)	–	–	Delta BG (Rattus norvegicus [5]): -30%
CC(NC(=O)Cc1ccc(C(=O)O)cc1)c1ccc(N2CCCCC2)cc1 (centres undefined)	–	–	Delta BG (Rattus norvegicus [1]): Not significant
O=C(O)c1ccc(CCNC(=O)c2ccccc2N2CCCCCCCC2)cc1	–	-9	–
CC(NC(=O)Cc1ccc(C(=O)O)cc1)c1cccc(N2CCCCC2)c1 (centres undefined)	–	–	Delta BG (Rattus norvegicus [4]): -15%
CCOc1cc(CC(=O)NC(CC2CCCC2)c2ccccc2N2CCCCC2)ccc1C(=O)O (centres undefined)	–	–	Delta BG (Rattus norvegicus [5]): -17%
CCOc1cc(CC(=O)NC(CC2CC2)c2ccccc2N2CCCCC2)ccc1C(=O)O (centres undefined)	–	–	Delta BG (Rattus norvegicus [5]): -37%
COc1ccc(Cl)cc1C(=O)NCCc1ccc(C(=O)O)cc1 [MEGLITINIDE]	-22	-9	ED50 (Rattus norvegicus [8]): 9.4 mg/kg
CCCC(NC(=O)Cc1ccc(C(=O)O)cc1)c1ccccc1C1CCCCC1 (centres undefined)	-31	-9	–
O=C(Cc1ccc(C(=O)O)cc1)NC(Cc1ccccc1)c1ccccc1N1CCCCC1 (centres undefined)	-27	–	–
CCOc1cc(CCNC(=O)c2cc(Cl)ccc2N2CCCCCCCC2)ccc1C(=O)O	–	-16	–
CCOc1cc(CC(=O)NC(c2ccccc2)c2ccccc2N2CCCCC2)ccc1C(=O)O (centres undefined)	–	–	Delta BG (Rattus norvegicus [5]): -22%; Delta BG (Rattus norvegicus [6]): -40%
CC(C)(NC(=O)Cc1ccc(C(=O)O)cc1)c1ccccc1N1CCCCC1	-34	–	–
CCCC(NC(=O)Cc1ccc(C(=O)O)cc1)c1ccccc1OC (centres undefined)	-44	-21	–
